The results in this text go back to ChEMBL document CHEMBL1135760, “Anilinoquinazoline inhibitors of fructose 1,6-bisphosphatase bind at a novel allosteric site: synthesis, in vitro characterization, and X-ray crystallography” (J Med Chem, 2002).

For assay [1], the target named is Fructose-1,6-bisphosphatase 1 (Rattus norvegicus, UniProt P19112, Q51K/Q56H). Kind of assay: Concentration required for 50% Inhibition against (F16BP) Fructose-1,6-bisphosphatase in rat double mutant (Gln50Lys Gln55His) enzyme using malachite green assay. The gist of the method:
(§1)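 Recombinant rat liver F16BPase (wild type or Gln50Lys/Gln55His double, Gln50Lys or Gln55His single mutants), expressed in E. coli BL21(DE3) and purified, 40 ng/well. Enzyme added to substrate plus compound with no preincubation. Final buffer was 50 mM HEPES pH 7.2, 100 mM KCl, 2 mM MgCl2, 2 mM EGTA, 1 mM DTT, 500 μM fructose-1,6-bisphosphate. Incubation 40 min at room temperature. Released phosphate read at 620 nm with ammonium molybdate/malachite green. Means of ≥3 experiments. Dose-response tested up to 10 μM.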

Assay [2] addresses T1, Fructose-1,6-bisphosphatase 1 (Rattus norvegicus, UniProt P19112, Q56H). Kind of assay: Concentration required for 50% Inhibition against (F16BP) Fructose-1,6-bisphosphatase in rat single mutant(Gln55His) enzyme using malachite green assay. In short, it runs like this: as §1
Assay [3] deals with T2, Fructose-1,6-bisphosphatase 1 (Rattus norvegicus, UniProt P19112).
T2 sequence (P19112 whole entry): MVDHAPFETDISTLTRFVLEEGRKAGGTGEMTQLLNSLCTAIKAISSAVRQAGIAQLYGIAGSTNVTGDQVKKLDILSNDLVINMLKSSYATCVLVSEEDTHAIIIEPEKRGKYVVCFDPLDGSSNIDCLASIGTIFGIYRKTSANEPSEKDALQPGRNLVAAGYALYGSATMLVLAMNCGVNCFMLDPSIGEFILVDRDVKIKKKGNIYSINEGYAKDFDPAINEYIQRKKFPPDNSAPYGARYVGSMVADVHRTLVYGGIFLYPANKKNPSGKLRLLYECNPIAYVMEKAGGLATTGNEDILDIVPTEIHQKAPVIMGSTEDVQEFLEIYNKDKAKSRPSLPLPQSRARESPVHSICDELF
As to the kind of experiment: Concentration required for 50% Inhibition against (F16BP) Fructose-1,6-bisphosphatase in rat wild type enzyme using malachite green assay. In short, it runs like this:
as §1

Assay [4] is described as follows: Inhibition of human recombinant wild type fructose-1,6-bisphosphatase (F16BP).
In assay [5] the target is Fructose-1,6-bisphosphatase 1 (Rattus norvegicus, UniProt P19112, Q51K). Kind of assay: Concentration required for 50% Inhibition against (F16BP) Fructose-1,6-bisphosphatase in rat single mutant (Gln50Lys) enzyme using malachite green assay. In short, it runs like this:
as §1

In assay [6] the target is T1, Fructose-1,6-bisphosphatase 1. As to the kind of experiment: Concentration required for 50% Inhibition against (F16BP) Fructose-1,6-bisphosphatase in rat single mutant (Gln55His) enzyme using malachite green assay. In short, it runs like this: as §1

Molecules are shown by their SMILES.

Chain of Fructose-1,6-bisphosphatase 1 (Rattus norvegicus, UniProt P19112, Q51K) (P19112 2-363 Q51K limits assumed): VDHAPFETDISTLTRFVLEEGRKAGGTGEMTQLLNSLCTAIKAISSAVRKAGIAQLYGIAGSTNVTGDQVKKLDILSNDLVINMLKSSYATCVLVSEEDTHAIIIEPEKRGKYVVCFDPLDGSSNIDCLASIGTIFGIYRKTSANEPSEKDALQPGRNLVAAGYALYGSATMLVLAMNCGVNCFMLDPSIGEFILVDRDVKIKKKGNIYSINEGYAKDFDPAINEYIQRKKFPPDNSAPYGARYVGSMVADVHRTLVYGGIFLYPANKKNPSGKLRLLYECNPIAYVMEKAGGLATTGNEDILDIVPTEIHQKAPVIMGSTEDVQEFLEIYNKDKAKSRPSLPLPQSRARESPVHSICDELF
T1 sequence (P19112 2-363 Q56H limits assumed): as the sequence (P19112 2-363 Q51K limits assumed) above, with K50Q, Q55H counted along it
Chain of Fructose-1,6-bisphosphatase 1 (Rattus norvegicus, UniProt P19112, Q51K/Q56H) (P19112 2-363 Q51K/Q56H limits assumed): as the sequence (P19112 2-363 Q51K limits assumed) above, with Q55H counted along it

For `CCOc1cc2ncnc(Nc3cccc(-c4csc(C)n4)c3)c2cc1OCC`, the IC50 in assay [1] was 790 nM; in assay [2], 3800 nM; in assay [3] it was greater than 10000 nM; in assay [4], 640 nM; in assay [5], greater than 10000 nM.

`CCOc1cc2ncnc(Nc3cccc(-c4csc(CO)n4)c3)c2cc1OCC`: the IC50 in assay [1] was 340 nM; in assay [6] it was 2900 nM; in assay [3], greater than 10000 nM; in assay [5] it was greater than 10000 nM.

Take `CCOc1cc2ncnc(Nc3cccc(-c4csc(C(N)=O)n4)c3)c2cc1OCC`: the IC50 in assay [1] is 520 nM; in assay [6], 3000 nM; in assay [3], greater than 10000 nM; in assay [4], 930 nM; in assay [5], greater than 10000 nM.

The IC50 is the concentration that gives 50% inhibition.
